Assay results from different studies.
Each line is one published result; the experiments were not run side by side.
Si: Sucrase-isomaltase, intestinal (Si, Rattus norvegicus, UniProt P23739)
TYR: Tyrosinase (TYR, Homo sapiens, UniProt P14679)
PIK3C3: Phosphatidylinositol 3-kinase catalytic subunit type 3 (PIK3C3, Homo sapiens, UniProt Q8NEB9)
Abl2: Abl2 (Mus musculus, UniProt Q4JIM5)
ESR1: Estrogen receptor (ESR1, Homo sapiens, UniProt P03372)

| Compound | target | effect on | action | technique | cell line | concentration | inhibition |
| --- | --- | --- | --- | --- | --- | --- | --- |
| Ic1cccc2cnccc12 | NAD(+) hydrolase SARM1 (SARM1, Homo sapiens, UniProt Q6SZW1) | enzyme activity | inhibitor | – | – | 10 µM | 100% |
| O=c1c(O[C@@H]2O[C@H](CO)[C@@H](O)[C@H](O)[C@H]2O)c(-c2ccc(O)c(O)c2)oc2cc(O)cc(O)c12 | Si | enzyme activity | inhibitor | – | – | 200 µg/mL | 61.4% |
| Cc1ccc(C(C)C)cc1NC(=O)COC(=O)/C=C/c1ccc(Cl)cc1 | TYR | enzyme activity | inhibitor | – | – | 50 µg/mL | 57.4% |
| CS(=O)(=O)Nc1cccc(-c2csc(NC(=O)CSc3nc4nccnc4c(=O)n3CCc3ccccc3)n2)c1 | PIK3C3 | enzyme activity | inhibitor | – | – | 10 µM | 9% |
| Cc1ccc(Nc2nccc(N(C)c3ccc4c(C)n(C)nc4c3)n2)cc1S(N)(=O)=O | Abl2 | enzyme activity | inhibitor | – | – | 10 µM | 76% |
| COc1cc(-c2cc(-c3ccc(N4CCNCC4)cc3)cnc2C)cc(OC)c1OC | cAMP-dependent protein kinase catalytic subunit beta (PRKACB, Homo sapiens, UniProt P22694) | enzyme activity | inhibitor | – | – | 0.1 µM | 2% |
| CNc1cc(Oc2cc(C(=O)Nc3cc(N4CCN(C)CC4)cc(C(F)(F)F)c3)ccc2C)ncn1 | PAN2-PAN3 deadenylation complex subunit PAN3 (Homo sapiens, UniProt Q58A45) | target engagement in cells | inhibitor | chemoproteomics | Huh-7 | 1 µM | -39.3% |
| O=C(c1ccc(Cl)cc1)N(Cc1ccccc1)C1CCCCC1 | ESR1 | cell-free assay | – | – | – | 10 µM | -2.9% |
| Cc1ccc(C(C)C)cc1NC(=O)COC(=O)c1ccc(O)cc1 | TYR | enzyme activity | inhibitor | – | – | 50 µg/mL | 53.8% |
| COc1cc(NC(C)=O)c(Cl)cc1C(=O)Nc1nccs1 | ESR1 | cell-free assay | – | – | – | 10 µM | 1.4% |
| Cc1ccc(C(C)C)cc1NC(=O)COC(=O)c1ccc(O)c(O)c1 | TYR | enzyme activity | inhibitor | – | – | 50 µg/mL | 56.9% |
| CCN(Cc1ccccc1C(F)(F)F)C(=O)C1CCN(S(=O)(=O)c2ccc3[nH]ncc3c2)CC1 | ESR1 | ligand displacement | – | radioligand | – | 10 µM | 8% |
| CNC(=O)c1cc(Oc2ccc(NC(=O)Nc3ccc(Cl)c(C(F)(F)F)c3)cc2)ccn1 | Abl2 | enzyme activity | inhibitor | – | – | 0.3 µM | 16% |
| O=c1c(O[C@@H]2O[C@@H](CO)[C@H](O)[C@H]2O)c(-c2ccc(O)c(O)c2)oc2cc(O)cc(O)c12 | Si | enzyme activity | inhibitor | – | – | 25 µg/mL | 28.6% |
| O=C1N=C(N2CCCCN2)S/C1=C\c1ccc(F)cc1O | Nociceptin receptor (OPRL1, Homo sapiens, UniProt P41146) | ligand displacement | – | radioligand | – | 10 µM | < 10% |
| Oc1cccc(Nc2nc(-c3ccc(F)cc3F)cs2)c1 | ESR1 | cell-free assay | – | – | – | 10 µM | 11.2% |
| O=C(CSc1nc2nccnc2c(=O)n1CCc1ccccc1)Nc1nccs1 | PIK3C3 | enzyme activity | inhibitor | – | – | 10 µM | 28% |
| Cc1ccc(C(C)C)cc1NC(=O)COC(=O)/C=C/c1ccccc1O | TYR | enzyme activity | inhibitor | – | – | 50 µg/mL | 53.7% |
| O=C1OC[C@H]2OC(=O)c3cc(O)c(O)c(O)c3-c3c(O)c(O)c(O)c4c3C(=O)O[C@H]([C@H]3OC(=O)c5c-4c(O)c(O)c(O)c5[C@H]3O)[C@@H]2OC(=O)c2cc(O)c(O)c(O)c2-c2c1cc(O)c(O)c2O | Si | enzyme activity | inhibitor | – | – | 50 µg/mL | 28.4% |
| Cc1ccc(C(C)C)cc1NC(=O)COC(=O)c1ccc(O)cc1O | TYR | enzyme activity | inhibitor | – | – | 50 µg/mL | 66.7% |
| O=C(c1ccc(F)cc1)N(Cc1ccccc1)C1CCCCC1 | Interleukin-1 receptor type 1 (IL1R1, Homo sapiens, UniProt P14778) | cell-free assay | – | – | – | 10 µM | 14% |
| N#Cc1cc(Cn2c(N3CCCC3)nc3ccccc32)ccc1F | Alpha-2C adrenergic receptor (ADRA2C, Homo sapiens, UniProt P18825) | ligand displacement | – | – | – | 10 µM | 16.1% |
| CN(C)C1CCN(CC#Cc2nn(C3CCCC3)c3nc(NCc4ccccc4)ncc23)C1 (stereo not drawn) | Inhibitor of nuclear factor kappa-B kinase subunit beta (IKBKB, Homo sapiens, UniProt O14920) | enzyme activity | inhibitor | FRET | – | 0.1 µM | -1% |
| O=C(Nc1ccc(S(=O)(=O)N2CCC(Cl)CC2)cc1)c1ccc([N+](=O)[O-])o1 | ESR1 | ligand displacement | – | radioligand | – | 10 µM | 0% |
